{"source": "ChEMBL document CHEMBL5653631", "about": "“A Potent and Selective ULK1 Inhibitor Suppresses Autophagy and Sensitizes Cancer Cells to Nutrient Stress” (iScience, 2018)", "key": {"[1]": {"biological_target": "T1, Mitogen-activated protein kinase kinase kinase 5 (Homo sapiens) (UniProt Q99683)", "T1 sequence (whole entry)": "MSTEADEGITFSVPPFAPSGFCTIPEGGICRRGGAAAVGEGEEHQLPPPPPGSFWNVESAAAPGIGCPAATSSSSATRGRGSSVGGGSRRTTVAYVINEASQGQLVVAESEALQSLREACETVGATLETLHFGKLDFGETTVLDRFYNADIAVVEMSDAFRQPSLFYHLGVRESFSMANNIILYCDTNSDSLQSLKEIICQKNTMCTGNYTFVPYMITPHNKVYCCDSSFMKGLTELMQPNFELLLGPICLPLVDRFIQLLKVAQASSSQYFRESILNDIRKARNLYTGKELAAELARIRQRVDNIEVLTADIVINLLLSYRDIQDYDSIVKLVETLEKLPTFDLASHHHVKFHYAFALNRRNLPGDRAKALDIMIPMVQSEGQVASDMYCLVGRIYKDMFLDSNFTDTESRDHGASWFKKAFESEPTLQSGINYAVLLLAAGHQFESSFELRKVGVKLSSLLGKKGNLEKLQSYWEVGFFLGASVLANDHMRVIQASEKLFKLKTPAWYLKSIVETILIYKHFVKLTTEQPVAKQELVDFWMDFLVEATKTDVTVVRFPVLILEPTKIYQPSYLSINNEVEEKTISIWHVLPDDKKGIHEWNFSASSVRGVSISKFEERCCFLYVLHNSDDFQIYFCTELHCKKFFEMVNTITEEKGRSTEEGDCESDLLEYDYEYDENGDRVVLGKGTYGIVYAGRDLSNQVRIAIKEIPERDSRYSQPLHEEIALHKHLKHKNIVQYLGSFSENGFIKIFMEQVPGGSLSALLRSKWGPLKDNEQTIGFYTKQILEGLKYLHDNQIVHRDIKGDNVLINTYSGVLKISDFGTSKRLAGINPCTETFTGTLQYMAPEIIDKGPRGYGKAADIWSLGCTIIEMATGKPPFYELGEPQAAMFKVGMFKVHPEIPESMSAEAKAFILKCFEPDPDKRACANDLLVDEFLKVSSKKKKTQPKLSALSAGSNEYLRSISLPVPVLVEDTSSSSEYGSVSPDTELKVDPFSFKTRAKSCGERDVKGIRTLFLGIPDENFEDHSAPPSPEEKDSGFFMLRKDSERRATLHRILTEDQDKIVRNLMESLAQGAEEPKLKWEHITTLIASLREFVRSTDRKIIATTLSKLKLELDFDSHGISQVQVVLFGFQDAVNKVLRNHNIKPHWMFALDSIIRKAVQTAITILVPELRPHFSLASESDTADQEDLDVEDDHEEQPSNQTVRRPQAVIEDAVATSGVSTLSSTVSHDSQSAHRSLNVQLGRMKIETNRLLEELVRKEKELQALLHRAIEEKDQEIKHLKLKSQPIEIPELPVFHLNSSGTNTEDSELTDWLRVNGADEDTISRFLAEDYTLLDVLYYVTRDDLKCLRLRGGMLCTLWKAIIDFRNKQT", "experiment": "Inhibition of human recombinant MAP3K5 at 40 nM in presence of ATP by radiometric assay relative to control"}, "[2]": {"biological_target": "RAC-gamma serine/threonine-protein kinase (Homo sapiens) (UniProt Q9Y243)", "sequence (Q9Y243 whole entry)": "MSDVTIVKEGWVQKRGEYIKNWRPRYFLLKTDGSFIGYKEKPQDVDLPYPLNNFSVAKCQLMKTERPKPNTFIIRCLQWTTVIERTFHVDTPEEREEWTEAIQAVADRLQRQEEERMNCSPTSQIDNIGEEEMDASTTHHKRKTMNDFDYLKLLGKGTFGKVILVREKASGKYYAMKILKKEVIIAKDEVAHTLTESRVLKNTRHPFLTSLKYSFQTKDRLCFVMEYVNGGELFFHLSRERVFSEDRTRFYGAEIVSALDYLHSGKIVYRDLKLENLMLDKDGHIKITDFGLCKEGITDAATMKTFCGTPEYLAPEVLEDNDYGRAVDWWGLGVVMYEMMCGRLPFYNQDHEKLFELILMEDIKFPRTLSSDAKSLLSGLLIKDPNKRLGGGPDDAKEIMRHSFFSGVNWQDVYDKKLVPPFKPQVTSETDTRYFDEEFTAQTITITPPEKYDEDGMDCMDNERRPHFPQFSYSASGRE", "experiment": "Inhibition of human recombinant AKT3 at 15 nM in presence of ATP by radiometric assay relative to control", "summary_of_the_method": "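Panel of 327 recombinant human kinases in radiometric activity assays, each screened in duplicate at a single inhibitor concentration; percent activity remaining relative to vehicle control, percent inhibition taken as 100 minus activity remaining.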"}, "[3]": {"biological_target": "T2, Tyrosine-protein kinase ZAP-70 (Homo sapiens) (UniProt P43403)", "T2 sequence (whole entry)": "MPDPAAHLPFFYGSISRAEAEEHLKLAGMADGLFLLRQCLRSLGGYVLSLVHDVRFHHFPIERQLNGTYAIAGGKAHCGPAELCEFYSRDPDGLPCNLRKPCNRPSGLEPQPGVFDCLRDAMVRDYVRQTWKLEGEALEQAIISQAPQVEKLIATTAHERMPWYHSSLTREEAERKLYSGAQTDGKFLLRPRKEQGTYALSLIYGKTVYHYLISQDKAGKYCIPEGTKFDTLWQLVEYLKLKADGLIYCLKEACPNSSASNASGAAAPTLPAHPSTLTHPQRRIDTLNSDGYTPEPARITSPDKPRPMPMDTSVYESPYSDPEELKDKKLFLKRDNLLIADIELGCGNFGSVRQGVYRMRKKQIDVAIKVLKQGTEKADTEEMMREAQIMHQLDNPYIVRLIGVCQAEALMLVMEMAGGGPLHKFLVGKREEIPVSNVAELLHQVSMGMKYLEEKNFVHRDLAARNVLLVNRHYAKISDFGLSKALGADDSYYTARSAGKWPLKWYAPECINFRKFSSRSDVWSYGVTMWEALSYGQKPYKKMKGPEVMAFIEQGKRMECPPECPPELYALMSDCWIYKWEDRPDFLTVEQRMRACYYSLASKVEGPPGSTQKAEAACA", "experiment": "Inhibition of human recombinant ZAP70 at 500 nM in presence of ATP by radiometric assay relative to control"}, "[4]": {"biological_target": "T3, Mitogen-activated protein kinase 12 (Homo sapiens) (UniProt P53778)", "T3 sequence (whole entry)": "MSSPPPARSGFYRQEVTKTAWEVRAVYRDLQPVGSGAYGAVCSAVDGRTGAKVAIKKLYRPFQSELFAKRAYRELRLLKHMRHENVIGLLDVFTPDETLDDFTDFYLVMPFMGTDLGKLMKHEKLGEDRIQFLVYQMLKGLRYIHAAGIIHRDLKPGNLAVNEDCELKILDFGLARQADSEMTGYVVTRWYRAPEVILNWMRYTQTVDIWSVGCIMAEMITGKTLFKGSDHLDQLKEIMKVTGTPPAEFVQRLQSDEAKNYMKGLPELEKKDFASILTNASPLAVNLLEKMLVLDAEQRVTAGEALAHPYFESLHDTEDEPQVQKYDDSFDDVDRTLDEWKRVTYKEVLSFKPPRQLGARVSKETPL", "experiment": "Inhibition of human recombinant p38gamma at 500 nM in presence of ATP by radiometric assay relative to control"}, "[5]": {"biological_target": "Cyclin-dependent kinase 12 (Homo sapiens) (UniProt Q9NYV4)", "sequence (Q9NYV4 whole entry, looked up)": "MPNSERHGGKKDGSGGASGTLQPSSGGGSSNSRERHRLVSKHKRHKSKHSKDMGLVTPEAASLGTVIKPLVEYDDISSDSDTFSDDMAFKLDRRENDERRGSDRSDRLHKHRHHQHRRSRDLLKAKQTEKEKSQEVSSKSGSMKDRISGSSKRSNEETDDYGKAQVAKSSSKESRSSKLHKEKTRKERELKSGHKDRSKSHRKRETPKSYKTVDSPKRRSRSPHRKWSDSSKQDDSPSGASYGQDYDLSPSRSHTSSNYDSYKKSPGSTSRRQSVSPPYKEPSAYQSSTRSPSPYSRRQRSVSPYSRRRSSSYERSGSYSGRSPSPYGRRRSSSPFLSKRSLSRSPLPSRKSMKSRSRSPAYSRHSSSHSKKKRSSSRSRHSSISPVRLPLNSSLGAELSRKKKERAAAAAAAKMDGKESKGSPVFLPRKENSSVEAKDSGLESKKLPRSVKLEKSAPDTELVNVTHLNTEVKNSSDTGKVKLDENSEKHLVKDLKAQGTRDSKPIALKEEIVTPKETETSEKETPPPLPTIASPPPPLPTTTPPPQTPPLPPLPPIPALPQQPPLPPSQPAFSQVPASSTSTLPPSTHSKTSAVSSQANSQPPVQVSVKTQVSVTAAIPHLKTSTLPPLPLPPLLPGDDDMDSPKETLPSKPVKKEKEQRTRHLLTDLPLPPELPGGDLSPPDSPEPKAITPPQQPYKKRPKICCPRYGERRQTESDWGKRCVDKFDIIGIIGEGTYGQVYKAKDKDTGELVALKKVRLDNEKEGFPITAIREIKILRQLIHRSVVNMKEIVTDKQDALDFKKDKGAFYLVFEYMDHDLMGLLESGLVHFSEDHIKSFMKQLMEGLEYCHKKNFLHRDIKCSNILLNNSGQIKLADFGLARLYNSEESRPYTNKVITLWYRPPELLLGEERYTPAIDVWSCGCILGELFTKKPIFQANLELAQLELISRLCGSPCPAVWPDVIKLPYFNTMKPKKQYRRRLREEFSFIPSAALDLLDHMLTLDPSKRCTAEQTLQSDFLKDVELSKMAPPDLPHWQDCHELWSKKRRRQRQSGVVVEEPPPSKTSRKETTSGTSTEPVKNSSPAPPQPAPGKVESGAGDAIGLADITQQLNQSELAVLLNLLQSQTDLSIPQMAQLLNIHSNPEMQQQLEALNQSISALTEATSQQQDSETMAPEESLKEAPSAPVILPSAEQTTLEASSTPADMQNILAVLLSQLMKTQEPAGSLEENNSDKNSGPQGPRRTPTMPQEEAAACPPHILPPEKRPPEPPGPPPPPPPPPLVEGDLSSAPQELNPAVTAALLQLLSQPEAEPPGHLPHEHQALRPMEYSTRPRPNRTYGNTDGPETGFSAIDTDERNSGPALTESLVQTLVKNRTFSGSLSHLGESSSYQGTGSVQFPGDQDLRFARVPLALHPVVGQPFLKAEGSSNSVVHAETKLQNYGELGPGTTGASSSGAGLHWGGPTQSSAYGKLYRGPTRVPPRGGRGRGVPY", "experiment": "Inhibition of human recombinant CRK7 at 500 nM in presence of ATP by radiometric assay relative to control"}}, "data": [{"smiles": "O=C(N[C@@H](C1CC1)C(F)(F)F)c1cc(-c2cnn3cc(-c4ccc(F)cc4)cnc23)cs1", "values": [{"measurement": "inhibition", "setting": "[1]", "result": 0, "unit": "%"}]}, {"smiles": "CC(C)[C@H](NC(=O)c1cc(-c2cnn3cc(-c4ccc(OCCN5CCCCC5)cc4)cnc23)cs1)C(F)(F)F", "values": [{"measurement": "inhibition", "setting": "[2]", "result": 8, "unit": "%"}]}, {"smiles": "CNC(=O)c1ccccc1Oc1nc(Nc2cc(OC)c(OC)c(OC)c2)ncc1Br", "values": [{"measurement": "inhibition", "setting": "[3]", "result": 1, "unit": "%"}, {"measurement": "inhibition", "setting": "[4]", "result": 0, "unit": "%"}, {"measurement": "inhibition", "setting": "[5]", "result": 0, "unit": "%"}]}]}
